Experimental data reported in ChEMBL document CHEMBL4706597, “Structure-guided optimization and mechanistic study of a class of quinazolinone-threonine hybrids as antibacterial ThrRS inhibitors” (Eur J Med Chem, 2020).
In brackets after ≈: the same amount, converted by molar mass. Activity calls are given as the source filed them. The calls are words filed in the database; no cut-off is given here.

What was measured:
Salmonella enterica [1] = assay: Binding affinity to Salmonella enterica Threonyl-tRNA synthetase assessed as change in melting temperature at 0.5 mM incubated for 10 mins by SYPRO orange dye-based thermal shift assay
Procedure, shortened: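 SeThrRS 8 μM in 100 mM HEPES pH 7.5, 150 mM NaCl, 4× SYPRO orange, with 0.5 mM compound or 0.5% DMSO blank; 25 °C for 10 min, then ramped 25 to 95 °C at 1 °C/min, fluorescence read every 30 s. Tm fitted from melt curve; ΔTm = with minus without compound; mean of three independent experiments.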

Salmonella enterica [2] = assay: Inhibition of Salmonella enterica Threonyl-tRNA synthetase assessed as reduction in aminoacylation activity at 100 uM using L-threonine as substrate incubated for 3 hrs by Kinase-glo luminescence assay relative to control
Procedure, shortened: (§1)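 3 h at room temperature, stopped with Kinase-Glo, luminescence read. Inhibition % = (RLU compound − RLU blank)/(RLU no-enzyme − RLU blank) × 100, at 100 μM compound. IC50 run for compounds above 50% inhibition at 100 μM, fitted as 100/(1+([I]/IC50)^B). Mean of three independent assays.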

Enterococcus faecalis = assay: Antibacterial activity against Enterococcus faecalis ATCC 29212 assessed as reduction in bacterial growth incubated for 18 hrs by CLSI based broth microdilution assay; assay type: functional
Procedure, shortened: (§2)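 Broth microdilution per CLSI; compounds in 2-fold dilutions starting from 256 μg/mL. Defined medium: M9 with 0.4% glucose plus 100 μM of all canonical amino acids. MIC read as growth end point.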

[3] = Inhibition of Salmonella enterica Threonyl-tRNA synthetase assessed as reduction in aminoacylation activity using L-threonine as substrate incubated for 3 hrs by Kinase-glo luminescence assay; procedure, shortened: as §1
Staphylococcus aureus [4] = assay: Antibacterial activity against Staphylococcus aureus ATCC 29213 assessed as reduction in bacterial growth incubated for 18 hrs by CLSI based broth microdilution assay; assay type: functional; procedure, shortened: as §2
Staphylococcus aureus [5] = assay: Antibacterial activity against methicillin-resistant Staphylococcus aureus R3708 assessed as reduction in bacterial growth incubated for 18 hrs by CLSI based broth microdilution assay; assay type: functional
Procedure, shortened: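 Broth microdilution under CLSI conditions, with 2-fold compound dilutions starting at 256 μg/mL. Medium was M9 with 0.4% glucose, supplemented with 100 μM of all canonical amino acids.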

Escherichia coli = assay: Antibacterial activity against Escherichia coli ATCC 25922 assessed as reduction in bacterial growth incubated for 18 hrs by CLSI based broth microdilution assay; assay type: functional; procedure, shortened: as §2
Salmonella enterica [6] = assay: Antibacterial activity against Salmonella enterica 87 assessed as reduction in bacterial growth incubated for 18 hrs by CLSI based broth microdilution assay; assay type: functional; procedure, shortened: as §2
Pseudomonas aeruginosa = assay: Antibacterial activity against Pseudomonas aeruginosa ATCC 27853 assessed as reduction in bacterial growth incubated for 18 hrs by CLSI based broth microdilution assay; assay type: functional; procedure, shortened: as §2
Salmonella enterica [7] = assay: Potency index, ratio of IC50 of parent compound to IC50 of compound for inhibition of Salmonella enterica Threonyl-tRNA synthetase assessed as reduction in aminoacylation activity using L-threonine as substrate incubated for 3 hrs by Kinase-glo luminescence assay
[8] = Binding affinity to Salmonella enterica Threonyl-tRNA synthetase at 200 uM by isothermal titration calorimetry
Procedure, shortened: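 ITC: 20 μM SeThrRS in cell, 200 μM ligand in syringe, both in 20 mM HEPES pH 7.5, 150 mM NaCl. First injection 5 μL, then 24 × 10 μL at 180 s spacing. Ligand-into-buffer isotherm subtracted as baseline; one-site model fit gives Kd, ΔH, ΔS, N.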

Salmonella enterica [9] = assay: Inhibition of Salmonella enterica Threonyl-tRNA synthetase assessed as reduction in aminoacylation activity at 10 uM using increasing concentration of L-threonine as substrate incubated for 3 hrs by Kinase-glo luminescence assay
Procedure, shortened: (§3)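 Aminoacylation by SeThrRS followed as ATP consumption (Kinase-Glo luminescence) after 3 h at room temperature. Inhibitor held at 10 μM while one substrate (L-Thr, tRNA^Thr or ATP, per line) was raised stepwise to test competition. Other components as in the standard assay.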

Salmonella enterica [10] = assay: Inhibition of Salmonella enterica Threonyl-tRNA synthetase assessed as reduction in aminoacylation activity at 10 uM using increasing concentration of t-RNAthr as substrate incubated for 3 hrs by Kinase-glo luminescence assay; procedure, shortened: as §3
Salmonella enterica [11] = assay: Inhibition of Salmonella enterica Threonyl-tRNA synthetase assessed as reduction in aminoacylation activity at 10 uM using increasing concentration of ATP as substrate incubated for 3 hrs by Kinase-glo luminescence assay; procedure, shortened: as §3

Row | Compound | ΔTm (Salmonella enterica [1]) [°C] | inhibition (Salmonella enterica [2]) [%] | MIC (Enterococcus faecalis) [µg/mL] | IC50 [3] [µM] | MIC (Staphylococcus aureus [4]) [µg/mL] | MIC (Staphylococcus aureus [5]) [µg/mL] | MIC (Escherichia coli) [µg/mL] | MIC (Salmonella enterica [6]) [µg/mL] | MIC (Pseudomonas aeruginosa) [µg/mL] | also measured
1 | C[C@H](O)[C@@H](N)C(=O)NC/C=C/Cn1cnc2cc(Cl)c(Cl)cc2c1=O | 0.6 | 6 |  |  |  |  |  |  |  | 
2 | CN[C@H](CC(C)C)C(=O)N[C@H]1C(=O)N[C@@H](CC(N)=O)C(=O)N[C@H]2C(=O)N[C@H]3C(=O)N[C@H](C(=O)N[C@H](C(=O)O)c4cc(O)cc(O)c4-c4cc3ccc4O)[C@H](O)c3ccc(c(Cl)c3)Oc3cc2cc(c3O[C@@H]2O[C@H](CO)[C@@H](O)[C@H](O)[C@H]2O[C@H]2C[C@](C)(N)[C@H](O)[C@H](C)O2)Oc2ccc(cc2Cl)[C@H]1O [VANCOMYCIN] |  |  | 2 (≈ 1.38 µM) |  |  |  |  |  |  | 
3 | C[C@@H](O)[C@H](NCCF)C(=O)NC/C=C/Cn1cnc2cc(Cl)c(Cl)cc2c1=O | 19.1 | 99 | 32 (≈ 74.2 µM) | 2.5 | 32 (≈ 74.2 µM) | 64 (≈ 148 µM) | 32 (≈ 74.2 µM) | 32 (≈ 74.2 µM) | 64 (≈ 148 µM) | 
4 | O=C1CC[C@H](C(=O)NC/C=C/Cn2cnc3cc(Cl)c(Cl)cc3c2=O)N1 | -0.2 | 0 |  |  |  |  |  |  |  | 
5 | O=C1CC[C@@H](C(=O)NC/C=C/Cn2cnc3cc(Cl)c(Cl)cc3c2=O)N1 | -0.4 | 5 |  |  |  |  |  |  |  | 
6 | C[C@@H](O)[C@H](NCC#N)C(=O)NC/C=C/Cn1cnc2cc(Cl)c(Cl)cc2c1=O | 18.8 | 93 |  | 9.6 |  |  |  |  |  | 
7 | CCO[C@H](C)[C@H](N)C(=O)NC/C=C/Cn1cnc2cc(Cl)c(Cl)cc2c1=O | 0.2 | 4 |  |  |  |  |  |  |  | 
8 | O=C(CC1NCCCC1O)Cn1cnc2cc(Br)c(Cl)cc2c1=O (stereo unspecified) [HALOFUGINONE] | -1.5 | 4 | 128 (≈ 309 µM) |  | 64 (≈ 154 µM) | 64 (≈ 154 µM) | 128 (≈ 309 µM) | 64 (≈ 154 µM) | 64 (≈ 154 µM) | 
9 | C=CCN[C@H](C(=O)NC/C=C/Cn1cnc2cc(Cl)c(Cl)cc2c1=O)[C@@H](C)O | 22.1 | 100 |  | 1.2 |  |  |  |  |  | 
10 | CCN[C@H](C(=O)NC/C=C/Cn1cnc2cc(Cl)c(Cl)cc2c1=O)[C@@H](C)O | 22.5 | 100 | 32 (≈ 77.4 µM) | 0.96 | 64 (≈ 155 µM) | 32 (≈ 77.4 µM) | 16 (≈ 38.7 µM) | 32 (≈ 77.4 µM) | 32 (≈ 77.4 µM) | 
11 | N[C@@H](CO)C(=O)NC/C=C/Cn1cnc2cc(Cl)c(Cl)cc2c1=O | 0.6 | 2 |  |  |  |  |  |  |  | 
12 | C[C@@H](O)[C@H](N)C(=O)NS(=O)(=O)c1cccc(-c2ccc3[nH]ncc3c2)c1 |  |  | > 256 |  | > 256 | > 256 | > 256 | > 256 | > 256 | 
13 | CC1(C)S[C@@H]2[C@H](NC(=O)[C@H](N)c3ccccc3)C(=O)N2[C@H]1C(=O)O [AMPICILLIN] |  |  |  |  |  |  | 1 (≈ 2.86 µM) | 1 (≈ 2.86 µM) | 0.5 (≈ 1.43 µM) | 
14 | CC(C)N[C@H](C(=O)NC/C=C/Cn1cnc2cc(Cl)c(Cl)cc2c1=O)[C@@H](C)O | 14.1 | 63 |  | 49.3 |  |  |  |  |  | 
15 | CC(C)(O)[C@H](N)C(=O)NC/C=C/Cn1cnc2cc(Cl)c(Cl)cc2c1=O | 0.9 | 0 |  |  |  |  |  |  |  | 
16 | CN[C@H](C(=O)NC/C=C/Cn1cnc2cc(Cl)c(Cl)cc2c1=O)[C@@H](C)O | 28.4 | 100 | 32 (≈ 80.1 µM) | 0.5 | 32 (≈ 80.1 µM) | 32 (≈ 80.1 µM) | 16 (≈ 40.1 µM) | 16 (≈ 40.1 µM) | 32 (≈ 80.1 µM) | Ratio IC50 (Salmonella enterica [7]): 3; Kd [8]: 0.4 µM; inhibition (Salmonella enterica [9]): Active; inhibition (Salmonella enterica [10]): Active; inhibition (Salmonella enterica [11]): Active
